Most compounds without a hit are left out; they make up all but 1.7% or so of the library.
DNMT1 inh: blocks human DNA methyltransferase DNMT1. P26358. DNMT1 molecular beacon, Hinp1I cleavage, fluorescence. inhibition (reported as % activation of signal), % at 10 µM. 0.83% of 360,000 active. AID 588458; in the data active = inhibition above about 50%
Scp-1 inhibitor: blocks human Scp-1 phosphatase activity; Q9GZU7; 0.88% of 340,000 active; Recombinant Scp1, phosphopeptide, malachite green phosphate absorbance; inhibition, % at 20 µM;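 active = inhibition above about 50% at 20 µM, limit read from the data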;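 note: plate controls were DMSO wells with enzyme for no effect and wells lacking enzyme for full effect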
Target sequence (Q9GZU7 76-261 limits assumed): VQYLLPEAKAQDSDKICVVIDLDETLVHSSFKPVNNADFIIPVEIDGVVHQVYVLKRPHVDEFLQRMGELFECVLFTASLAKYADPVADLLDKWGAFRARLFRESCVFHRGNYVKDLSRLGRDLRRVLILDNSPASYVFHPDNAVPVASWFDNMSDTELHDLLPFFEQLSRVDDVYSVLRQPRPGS
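assay system = SCP-1 phosphatase catalytic domain, residues 76-261 | buffer or medium = 50 mM Tris acetate pH 5.5, 0.005% Tween-20, 10 mM MgCl2 | incubation = enzyme reaction 45 min at room temperature, colour 5 min, stabilisation 30 min | signal = Phosphate-binding colour reagent, absorbance read at 630 nm | measure = % inhibition at 20 µM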
LMPTP block: LMPTP (human) inhibition; P24666; AID 651560; inhibition, % at 20 µM; 0.22% of 360,000 active; recombinant LMPTP-A, OMFP fluorogenic substrate, fluorescence intensity;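 active = compounds that cut the enzyme signal by at least half of the control window in the single-dose screen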;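 note: plate controls were DMSO wells with enzyme plus substrate for no effect and substrate without enzyme for full effect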
Target sequence (P24666 whole entry, looked up): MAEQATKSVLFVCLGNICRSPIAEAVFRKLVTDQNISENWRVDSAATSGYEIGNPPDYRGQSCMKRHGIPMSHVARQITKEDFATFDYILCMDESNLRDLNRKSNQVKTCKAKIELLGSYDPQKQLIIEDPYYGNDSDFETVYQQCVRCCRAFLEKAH
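Buffer or medium: Bis-Tris pH 6.0, DTT, detergent; Assay system: LMPTP-A enzyme; Quantity: 0.625 nM enzyme; Detection: endpoint fluorescence intensity; Times: 50 min dark incubation at room temperature; Controls: substrate-only low control, DMSO enzyme-plus-substrate high control; Doses: single 20 µM dose; Read-out: percent inhibition versus substrate-only and uninhibited controls; Reagent: 400 µM OMFP.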
STEP inh: blocks human striatal-enriched tyrosine phosphatase | P54829 | recombinant STEP, OMFP fluorogenic substrate, fluorescence | inhibition, % at 20 µM | 0.25% of 360,000 active;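 active = inhibition at 20 µM, scaled per plate between control wells, above about 37%, limit read from the data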;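 note: 0% = DMSO with enzyme and substrate and 100% = substrate only without enzyme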
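System: STEP phosphatase, cell-free reaction; Buffer or medium: Bis-Tris pH 6.0 buffer with DTT, detergent; Incubation: 20 min at room temperature, dark; Measured by: fluorescence, 480/540 nm.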
SUMO1-SIM PPI: SUMO1-SIM interaction modulation; 0.33% of 360,000 active; AID 602429; P63165; inhibition, % at 20 µM; SUMO1 binding to a labelled peptide, TR-FRET, 1 h; in the data active = inhibition above about 37%
Target sequence (P63165 whole entry, looked up): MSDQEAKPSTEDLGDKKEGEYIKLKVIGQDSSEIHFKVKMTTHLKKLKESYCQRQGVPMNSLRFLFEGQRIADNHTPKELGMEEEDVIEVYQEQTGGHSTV
Beacon interf DR: beacon fluorescence artifact, dose response counter-screen | molecular beacon fluorescence, spectral interference counter-screen | shares compounds with DNMT1 inh | 200 tested, under 10 active | IC50, µM | AID 602382; call rule not given here
DNMT1 confirm: DNMT1 inhibition confirmation, single concentration | shares compounds with DNMT1 inh | DNMT1 molecular beacon HinP1I cleavage, fluorescence | inhibition, % at 10 µM | 8% of 2,300 active | AID 602385;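 active = average inhibition of at least 30% in the single-concentration confirmation test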
DNMT1 interf: counter-screen for DNMT1 inhibitors: spectral interference; DNMT1 molecular beacon spectral interference counterscreen, fluorescence 485/520; activation (fluorescence interference), % at 10 µM; AID 602387; shares compounds with DNMT1 inh; 1% of 2,300 active;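 active = activation of at least 30% at 10 µM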;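 note: DNMT1 catalytic domain with a HinP1I cleavage step and a FAM/dabcyl DNA beacon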
Numbers without * were called inactive; . = not tested or not shown.

SMILES	DNMT1 inh	Scp-1 inhibitor	LMPTP block	STEP inh	SUMO1-SIM PPI	DNMT1 confirm	DNMT1 interf	others
O=C(O)c1ccc(S(=O)(=O)N2CCC(NC(=O)C3CCCCC3)CC2)cc1	3.2	-3.1	-0.6	-1.4	5.7	.	.
O=c1oc2ccccc2cc1-c1nc2c(s1)CCc1ccccc1-2	-28.2	-15.6	1.6	-0.2	-5.3	.	.
O=C(CSc1nc2c(cnn2-c2ccccc2)c(=O)[nH]1)c1ccc(Cl)cc1	86.2*	-4.0	-1.3	0.9	4.6	30.9*	3.8	Beacon interf DR=>99
Nc1cc(S(=O)(=O)O)cc([N+](=O)[O-])c1O	66.4*	33.6	0.6	17.9	-2.8	72.3*	-5.2	Beacon interf DR=>99
COc1ccc(NC(=S)NCc2cccnc2)cc1OC	0.4	-0.7	1.2	-2.6	0.1	.	.
Cc1ccccc1NC(=O)COC(=O)/C=C/c1cn(-c2ccccc2)nc1-c1cccnc1	51.7*	3.8	0.5	4.7	1.0	0.8	-3.7
CCOC(=O)c1c(N)sc2c1CCC(CC)C2 (configuration not stated)	0.5	-3.4	2.2	0.7	-5.0	.	.
CC1CC(C)CN(c2ccc(NS(=O)(=O)c3ccccc3)cc2C(=O)O)C1 (configuration not stated)	0.4	-1.8	0.3	3.1	3.2	.	.
O=C(Nc1ccc(Cl)cc1)Nc1cccnc1	-1.5	-0.1	1.1	-3.2	-0.5	.	.
Cc1nc(SCC(=O)NCc2ccco2)c2c(C)c(C)sc2n1	0.0	-0.7	-1.0	2.7	-1.4	.	.
O=[N+]([O-])c1ccc2c([N+](=O)[O-])ccc3c2c1CC3	72.9*	.	31.2	4.3	-17.9	25.1	2.7
Cc1ccsc1/C=N/NC(=O)CO	0.1	0.7	-0.7	2.2	-6.0	.	.
O=C(CCCN1C(=O)/C(=C/c2ccc3c(c2)OCO3)SC1=S)Nc1ccc(C(=O)O)cc1	-0.2	-8.3	22.0	13.1	-21.9	.	.
COC(=O)C1(CCSC)NC(c2ccc(O)cc2)C2C(=O)N(c3ccc(F)cc3)C(=O)C21 (configuration not stated)	2.9	-2.4	-1.9	-1.9	1.4	.	.
CCOc1cccc(=O)c2c(C)n(Cc3ccco3)c(C)c12	80.7*	6.9	11.0	6.5	4.0	4.4	3.6
COC(=O)[C@H](Cc1ccccc1)N1C/C=C\COc2c(Cl)cc(Cl)cc2S1(=O)=O	81.6*	-6.6	5.5	-6.1	9.2	4.1	5.4
Cc1ccccc1N(CC(=O)NCCSc1ccccn1)S(=O)(=O)c1ccccc1	0.1	0.9	-0.5	-4.1	1.6	.	.
CC1CCN(Cc2nnc(-c3cccc(Br)c3)o2)CC1	3.2	-1.6	-0.7	-1.8	0.0	.	.
CC(C)[C@@H](NC(=O)C1CCN(C(=O)[C@@H]2CCCN2C(=O)OC(C)(C)C)CC1)C(=O)NCc1ccc(F)cc1	0.0	-1.3	0.9	-0.7	2.0	.	.
COc1ccc(N2C(=O)C(Cl)=C(N3CCCC3)C2=O)cc1	8.0	6.0	-0.8	5.7	-28.7	.	.
O=C(Cn1nc(C(=O)O)c2ccccc2c1=O)Nc1cccc(S(=O)(=O)N2CCCCC2)c1	-0.1	-3.8	2.4	1.9	4.8	.	.
COc1ccc(-c2c(C)c3ccc(O)cc3oc2=O)cc1OC	5.7	-9.1	-2.0	-1.6	-19.4	.	.
CCOC(=O)c1c(NC(=O)c2cc(-c3ccc(Cl)s3)nc3ccccc23)sc(C(N)=O)c1C	55.6*	9.2	21.2	6.4	2.1	13.2	-1.1
CCN(C(=O)COC(=O)c1nccnc1N)c1cccc2ccccc12	61.1*	-12.4	-1.5	-2.6	-16.9	3.1	2.8
COc1ccc(S(=O)(=O)N2CCOCC2)cc1NC(=O)c1cc(C)oc1C	64.5*	-7.2	0.0	-0.6	-0.3	3.7	-0.6
SMILES	DNMT1 inh	Scp-1 inhibitor	LMPTP block	STEP inh	SUMO1-SIM PPI	DNMT1 confirm	DNMT1 interf	others
N=C1C(c2nc(-c3ccc(Br)cc3)cs2)=C(O)CN1NC(=O)c1ccc([N+](=O)[O-])cc1	56.1*	-3.2	24.7	4.8	-4.2	3.8	-2.7
O=C(CSCc1ccccc1Br)NC1CC1	81.2*	-5.2	-0.9	1.8	0.8	-0.4	1.3
O=C(Nc1ccc(Cl)cc1)c1csc(COCCO)n1	-2.9	.	-0.6	-3.7	-2.3	.	.
O=[N+]([O-])c1cccc(/C=N/Nc2nc(C(Cl)(Cl)Cl)nc3ccccc23)c1	-2.4	-0.8	-1.9	-0.2	0.3	.	.
CC(C)N(C)c1ncnc2c1ncn2[C@H]1CN(Cc2ccc(-c3ccccc3)cc2)C[C@@H](CO)O1	-4.6	.	3.0	-0.6	-8.5	.	.
CC(C)c1onc(C(=O)NC(C)c2ccccc2)c1[N+](=O)[O-] (configuration not stated)	92.1*	-2.8	-0.4	1.6	-4.0	1.5	1.2
COc1ccc(-c2ccc(CN3C(C(C)C)C(=O)N(Cc4cn(CC5CCCCC5)nn4)CCS3(=O)=O)cc2)cc1OC (configuration not stated)	-22.9	.	4.6	-1.6	0.5	.	.
NC(=O)c1cc(-c2ccccc2)nc(N2CCOCC2)n1	4.7	-4.6	-0.1	-1.5	2.5	.	.
O=C(Nc1ccc(N2CCCC2)cc1)c1cccc(F)c1	64.6*	2.7	9.6	4.2	-0.2	2.3	3.8
O=S(=O)(c1cc(O)ccc1O)c1cccc2c(S(=O)(=O)c3cc(O)ccc3O)cccc12	95.4*	69.0*	74.6*	83.7*	58.1*	83.2*	3.3	Beacon interf DR=>99
CCn1cc(C(=O)O)c(=O)c2cc(F)c(N3CCN(C)CC3)cc21	-3.0	-1.3	-1.9	-1.1	-0.2	.	.
Cc1cc(=O)n2[nH]c(-c3ccsc3-n3c(C)ccc3C)cc2n1	66.9*	46.6	19.5	-1.2	37.9	7.9	1.2
O=C1C(Cl)=C(N2CCCC2)C(=O)N1c1ccc(F)cc1	71.8*	1.4	0.6	11.7	-36.9	3.0	3.4
O=C(Nc1ccc(Cc2ccc(NC(=O)Nc3cccnc3)cc2)cc1)Nc1cccnc1	51.5*	.	16.2	1.1	14.9	-0.5	0.0
O=C(C[C@H]1C[C@H](C(=O)N2CCCCC2)[C@@]2(CCc3ccccc3)c3[nH]c4ccc(Cl)cc4c3CCN2C1=O)NCCC1=CCCCC1	60.8*	1.3	0.8	4.3	4.1	5.7	0.8
COc1ccc2nc(N3C(=O)/C(=C/c4ccc(Cl)cc4)NC3=S)sc2c1	99.8*	0.6	27.4	10.8	28.7	1.1	-3.7
Cc1ccc(N=Cc2c(O)[nH]c3ccccc23)c([N+](=O)[O-])c1	59.0*	-4.5	10.2	0.6	-19.4	2.5	2.1
O=C(COC(=O)c1ccc(F)cc1F)c1ccc[nH]1	-5.3	-3.8	0.5	1.6	-1.6	.	.
